Measured values: ChEMBL document CHEMBL4334455, “Synthesis of Usnic Acid Derivatives and Evaluation of Their Antiproliferative Activity against Cancer Cells” (J Nat Prod, 2019)
Calls of active or inactive are those of the source. The calls are words filed in the database; no cut-off is given here.

Experiments:
[1] = tested on: MCF7; experiment: Antiproliferative activity against human MCF7 cells assessed as reduction in cell viability after 48 hrs by MTT assay; assay type: functional, cell-based
Method in brief: (§1)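 Cells seeded at 4 × 10³/well for 24 h runs and for PC-3, or 2 × 10³/well for MCF-7 and HeLa 48 h runs, and attached overnight. Medium replaced with compound-containing medium for 24 or 48 h. MTT (4 mg mL⁻¹) added for the final 3 h, formazan dissolved in DMSO, absorbance read at 570 nm (reference 660 nm). IC₅₀ calculated from at least three independent experiments in duplicate, mean ± SE.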

[2] = tested on: MCF7; experiment: Antiproliferative activity against human MCF7 cells assessed as reduction in cell viability after 24 hrs by MTT assay; assay type: functional, cell-based; conditions: for IC50: MCF7, 24 h; method in brief: as §1
[3] = tested on: HeLa; experiment: Induction of cell cycle arrest in human HeLa cells assessed as accumulation of cells at G0/G1 phase 2.4 to 7.2 uM after 24 hrs by propidium iodide staining based flow cytometric analysis (reference value: 44%); assay type: functional
[4] = tested on: HeLa; experiment: Antiproliferative activity against human HeLa cells assessed as reduction in cell viability after 48 hrs by MTT assay; assay type: functional, cell-based; method in brief: as §1
[5] = tested on: HeLa; experiment: Antiproliferative activity against human HeLa cells assessed as reduction in cell viability after 24 hrs by MTT assay; assay type: functional, cell-based; method in brief: as §1
[6] = Cytotoxicity against human HDFa cells assessed as reduction in cell viability after 24 hrs by MTT assay; assay type: cell-based; method in brief: as §1
[7] = Cytotoxicity against human HDFa cells assessed as reduction in cell viability after 48 hrs by MTT assay; assay type: cell-based; method in brief: as §1
[8] = tested on: MCF7; experiment: Cytostatic activity against human MCF7 cells measured after 24 hrs by MTT assay; assay type: functional, cell-based; method in brief: as §1
[9] = tested on: HeLa; experiment: Cytostatic activity against human HeLa cells measured after 24 hrs by MTT assay; assay type: functional, cell-based; method in brief: as §1
[10] = tested on: HeLa; experiment: Cell cycle arrest in human HeLa cells assessed as reduction in cell population at S phase at 2.4 to 7.2 uM after 24 hrs by propidium iodide staining based flow cytometric analysis; assay type: functional
[11] = tested on: HeLa; experiment: Cell cycle arrest in human HeLa cells assessed as reduction in cell population at G2/M phase at 2.4 to 7.2 uM after 24 hrs by propidium iodide staining based flow cytometric analysis; assay type: functional
[12] = tested on: PC-3; experiment: Antiproliferative activity against human PC3 cells assessed as reduction in cell viability after 24 hrs by MTT assay; assay type: functional, cell-based; conditions: PC-3, 24 h; method in brief: as §1
[13] = tested on: PC-3; experiment: Antiproliferative activity against human PC3 cells assessed as reduction in cell viability after 48 hrs by MTT assay; assay type: functional, cell-based; conditions: PC-3, 48 h; method in brief: as §1
[14] = tested on: PC-3; experiment: Cytostatic activity against human PC3 cells measured after 24 hrs by MTT assay; assay type: functional, cell-based; method in brief: as §1
[15] = tested on: HeLa; experiment: Cell cycle arrest in human HeLa cells assessed as accumulation of cells at G2/M phase at 8.7 uM after 24 hrs by propidium iodide staining based flow cytometric analysis; assay type: functional
[16] = tested on: HeLa; experiment: Cell cycle arrest in human HeLa cells assessed as accumulation of cells at S phase at 8.7 uM after 24 hrs by propidium iodide staining based flow cytometric analysis; assay type: functional
[17] = tested on: HeLa; experiment: Induction of cell cycle arrest in human HeLa cells assessed as accumulation of cells at G0/G1 phase after 24 hrs by propidium iodide staining based flow cytometric analysis; assay type: functional
[18] = tested on: MCF7; experiment: Induction of cell cycle arrest in human MCF7 cells assessed as accumulation of cells at S phase at 8.7 uM after 24 hrs by Propidium iodide staining based flow cytometric analysis (reference value: 23.75 +/- 1.87%); assay type: functional
[19] = tested on: MCF7; experiment: Induction of cell cycle arrest in human MCF7 cells assessed as accumulation of cells at G0/G1 phase at 8.7 uM after 24 hrs by Propidium iodide staining based flow cytometric analysis (reference value: 47.8 +/- 0.42%); assay type: functional
[20] = tested on: MCF7; experiment: Induction of cell cycle arrest in human MCF7 cells assessed as accumulation of cells at G2/M phase at 8.7 uM after 24 hrs by Propidium iodide staining based flow cytometric analysis (reference value: 27 +/- 2.97%); assay type: functional
[21] = tested on: MCF7; experiment: Induction of cell cycle arrest in human MCF7 cells assessed as accumulation of cells at G2/M phase at 2.9 uM after 24 hrs by Propidium iodide staining based flow cytometric analysis (reference value: 27 +/- 2.97%); assay type: functional
[22] = tested on: MCF7; experiment: Induction of cell cycle arrest in human MCF7 cells assessed as accumulation of cells at S phase at 2.9 uM after 24 hrs by Propidium iodide staining based flow cytometric analysis (reference value: 23.75 +/- 1.87%); assay type: functional
[23] = tested on: MCF7; experiment: Induction of cell cycle arrest in human MCF7 cells assessed as accumulation of cells at G0/G1 phase at 2.9 uM after 24 hrs by Propidium iodide staining based flow cytometric analysis (reference value: 47.8 +/- 0.42%); assay type: functional

SMILES: COc1ccc(-n2nc(C)c3c2C=C2Oc4c(C(C)=O)c(O)c(C)c(O)c4[C@]2(C)C3=O)cc1
- inhibition [1]: inactive
- inhibition [2]: inactive

SMILES: COc1ccc(-n2nc(C)c3c2C=C2Oc4c(C(C)=O)c(O)c(C)c(O)c4C2(C)C3=O)cc1 (racemic)
- inhibition [1]: inactive
- inhibition [2]: inactive

SMILES: CC(=O)c1c(O)c(C)c(O)c2c1OC1=Cc3c(c(C)nn3C)C(=O)[C@]12C
- Activity [3]: 51 - 65%
- IC50 ([4]; Homo sapiens, HeLa, 48 h): 1.2 µM
- IC50 [5]: 2.7 µM
- IC50 [6]: > 10 µM
- IC50 ([1]; Homo sapiens, MCF7, 48 h): > 10 µM
- IC50 [7]: > 10 µM
- Activity [8]: inactive
- Activity [9]: inactive
- Activity [10]: Active
- Activity [11]: Active
- IC50 [12]: > 10 µM
- IC50 [2]: > 10 µM
- IC50 [13]: > 10 µM
- Activity [14]: inactive

SMILES: CC(=O)c1c(O)c(C)c(O)c2c1OC1=Cc3c(c(C)nn3-c3ccccc3)C(=O)C12C (racemic)
- inhibition [1]: inactive
- inhibition [2]: inactive

SMILES: CC(=O)c1c(O)c(C)c(O)c2c1OC1=Cc3c(c(C)nn3-c3ccc(Cl)c(Cl)c3)C(=O)[C@]12C
- inhibition [1]: inactive
- inhibition [2]: inactive

SMILES: CC(=O)c1c(O)c(C)c(O)c2c1OC1=CC(=O)C(C(C)=O)C(=O)C12C (stereo in doubt; (-)-1) [listing 1 of 2 here]
- Activity [15]: Active
- Activity [16]: Active

SMILES: CC(=O)c1c(O)c(C)c(O)c2c1OC1=Cc3c(c(C)nn3-c3ccc(C)cc3)C(=O)[C@]12C
- inhibition [1]: inactive
- inhibition [2]: inactive

SMILES: CC(=O)c1c(O)c(C)c(O)c2c1OC1=Cc3c(c(C)nn3-c3ccc(C)cc3)C(=O)C12C (racemic)
- inhibition [1]: inactive
- inhibition [2]: inactive

SMILES: CC(=O)c1c(O)c(C)c(O)c2c1OC1=Cc3c(c(C)nn3-c3ccc(Cl)c(Cl)c3)C(=O)C12C (racemic)
- inhibition [1]: inactive
- inhibition [2]: inactive

SMILES: CC(=O)c1c(O)c(C)c(O)c2c1OC1=Cc3c(c(C)nn3C)C(=O)C12C (racemic)
- Activity [3]: 51 - 65%
- IC50 ([4]; Homo sapiens, HeLa, 48 h): 1.1 µM
- IC50 [5]: 2.7 µM
- Activity [17]: Dose-dependent effect
- IC50 [6]: > 10 µM
- IC50 ([1]; Homo sapiens, MCF7, 48 h): > 10 µM
- IC50 [7]: > 10 µM
- Activity [8]: inactive
- Activity [9]: inactive
- Activity [10]: Active
- Activity [11]: Active
- IC50 [12]: > 10 µM
- IC50 [2]: > 10 µM
- IC50 [13]: > 10 µM
- Activity [14]: inactive

SMILES: CC(=O)c1c(O)c(C)c(O)c2c1OC1=Cc3c(c(C)nn3-c3ccc(F)cc3)C(=O)C12C (racemic)
- inhibition [1]: inactive
- inhibition [2]: inactive

SMILES: CC(=O)c1c(O)c(C)c(O)c2c1OC1=CC(=O)C(C(C)=O)C(=O)C12C (stereo in doubt; (+)-1) [listing 1 of 2 here]
- IC50 ([4]; hela): 10 to 23.7 µM
- Activity [18]: 22.4%
- IC50 ([1]; mcf7): 10 to 75.7 µM
- Activity [19]: 50.6%
- Activity [20]: 24.8%
- Activity [21]: 28.8%
- Activity [22]: 23%
- Activity [23]: 46%

SMILES: CC(=O)c1c(O)c(C)c(O)c2c1OC1=CC(=O)C(C(C)=O)C(=O)C12C (stereo in doubt; (-)-1) [listing 2 of 2 here]
- IC50 ([4]; Homo sapiens, HeLa, 48 h): > 10 µM
- IC50 [5]: > 10 µM
- Activity [18]: 20.6%
- IC50 [6]: > 10 µM
- IC50 ([1]; Homo sapiens, MCF7, 48 h): > 10 µM
- IC50 [7]: > 10 µM
- IC50 [12]: > 10 µM
- Activity [19]: 52.35%
- Activity [20]: 24.95%
- Activity [21]: 28.25%
- IC50 [2]: > 10 µM
- Activity [22]: 22.9%
- IC50 [13]: > 10 µM
- Activity [23]: 46.95%

SMILES: CC(=O)c1c(O)c(C)c(O)c2c1OC1=Cc3c(c(C)nn3-c3ccccc3)C(=O)[C@]12C
- inhibition [1]: inactive
- inhibition [2]: inactive

SMILES: CC(=O)c1c(O)c(C)c(O)c2c1OC1=CC(=O)C(C(C)=O)C(=O)C12C (stereo in doubt; (+)-1) [listing 2 of 2 here]
- Activity [15]: Active
- Activity [16]: Active

SMILES: CC(=O)c1c(O)c(C)c(O)c2c1OC1=Cc3c(c(C)nn3-c3ccc(F)cc3)C(=O)[C@]12C
- inhibition [1]: inactive
- inhibition [2]: inactive
